A short description of data set [1]: melting temperature; fluorescence melt of hairpins on a sequencing array, two-state fit, raised by 9.35 °C to match UV melts. The following applies: sodium 0.088 M. In outline: (§1)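 Folding enthalpy and melting temperature come from bootstrapped two-state fits to Cy3 fluorescence of library hairpins carrying annealed Cy3 and quencher oligos on a sequenced MiSeq flow cell. Imaging was done in 50 mM Na-HEPES pH 8.0, 25 mM NaCl, stepping by 2.5 °C up to 60 °C, and signals were normalised to pre-quench Cy3 and to control constructs. Results of four replicates were combined by inverse variance, and fitted temperatures were raised by 9.35 °C to match UV melts.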

Data set [2] can be described thus: folding enthalpy; higher = less favourable; fluorescence melt of hairpins on a sequencing array, two-state fit. The following applies: sodium 0.088 M. In outline: as §1

Consider GGTTGATCGAAAGATACC (((..(((....)))))), for which the Tm in data set [1] is 25.5 °C. Further, the folding enthalpy in data set [2] was -8.74 kcal/mol.

Take GGTTGCCGAAAGGCCACC (((.(((....))).))): the Tm in data set [1] amounted to 52.6 °C. The folding enthalpy in data set [2] is -26.6 kcal/mol.

As to GGTTGCGAAAGCAGCACC ((((((....)))..))), in data set [1], the Tm was determined as 41 °C. Besides, the folding enthalpy in data set [2] was -12.4 kcal/mol.

As to GGTTGCGAAAGCATACC ((((((....))).))), in data set [1], the Tm stood at 51.8 °C. Moreover, the folding enthalpy in data set [2] was -28.7 kcal/mol.

Regarding GGTTGCGAAAGCATGACC ((((((....)))..))), in data set [1], the Tm came out at 40.2 °C. Moreover, the folding enthalpy in data set [2] was -15.7 kcal/mol.

Regarding GGTTGCGGAAACGCAGTC (..((((....))))..), the Tm in data set [1] came out at 36.1 °C. For the same sequence, the folding enthalpy in data set [2] is -12.8 kcal/mol.

Turning to GGTTGGCGAAAGCCACC (((.(((....)))))), in data set [1], the Tm amounted to 57.7 °C. Also, in data set [2], the folding enthalpy was -16.5 kcal/mol.

GGTTGGGGAAACCCGATC (.(.(((....))).).): the Tm in data set [1] was determined as 34.4 °C. For the same sequence, the folding enthalpy in data set [2] is -21.6 kcal/mol.

In the case of GGTTGGGGAAACCTAGCC ((.(.((....)).).)), the Tm in data set [1] came out at 38 °C. In data set [2], the folding enthalpy was -19.1 kcal/mol.

As for GGTTGGGGAAACTCAACC (((((.(....).))))), the Tm in data set [1] was 51.1 °C. Besides, the folding enthalpy in data set [2] is -38.4 kcal/mol.

For GGTTGGTCGAAAGACACC (((..(((....)))))), the Tm in data set [1] was found to be 37 °C. In addition, the folding enthalpy in data set [2] is -17.3 kcal/mol.

Consider GGTTGTCCGAAAGGAACC (((..(((....)))))), for which the Tm in data set [1] was 31.2 °C. The folding enthalpy in data set [2] is -14.5 kcal/mol.

Turning to GGTTGTGGAAACACAGCC ((.((((....)))).)), the Tm in data set [1] was 52.1 °C. In addition, the folding enthalpy in data set [2] was -42.4 kcal/mol.

For the sequence GGTTGTGGAAACGTAACC ((((..(....)..)))), the Tm in data set [1] is 35.7 °C. The folding enthalpy in data set [2] is -24.3 kcal/mol.

With GGTTTACGAAAGTATACC (((.(((....))).))), the Tm in data set [1] is 45.5 °C. Besides, in data set [2], the folding enthalpy is -39.3 kcal/mol.

As to GGTTTAGGAAACTGAACC ((((.((....)).)))), the Tm in data set [1] is 43.2 °C. Also, the folding enthalpy in data set [2] was -31.8 kcal/mol.

As for GGTTTCCCGAAAGGGACC (((..(((....)))))), in data set [1], the Tm amounted to 33.8 °C. In addition, the folding enthalpy in data set [2] was -12.3 kcal/mol.

As for GGTTTCGAAAGAAAAACC ((((((....)))..))), the Tm in data set [1] came to 33.6 °C. The folding enthalpy in data set [2] is -23.4 kcal/mol.

Consider GGTTTCGAAAGAAACC ((((((....)))))), for which the Tm in data set [1] was determined as 64.2 °C. The folding enthalpy in data set [2] was -40.8 kcal/mol.

Turning to GGTTTCGAAAGAAGTACC ((((((....)))..))), the Tm in data set [1] is 29.8 °C. Further, the folding enthalpy in data set [2] is -12.7 kcal/mol.

Regarding GGTTTCGGAAACGGAACC ((((.((....)).)))), in data set [1], the Tm came out at 52.6 °C. In addition, the folding enthalpy in data set [2] was -45 kcal/mol.

Take GGTTTGCGAAAGCACACC (((.(((....))).))): the Tm in data set [1] was found to be 51.7 °C. In addition, the folding enthalpy in data set [2] is -28.2 kcal/mol.

On to GGTTTGGGAAACCAAACC (((((((....))))))), for which the Tm in data set [1] was determined as 64.6 °C. Also, the folding enthalpy in data set [2] is -40.3 kcal/mol.

With GGTTTGGGAAACCAGACC (((.(((....))).))), the Tm in data set [1] turned out to be 47.8 °C. The folding enthalpy in data set [2] was -33.1 kcal/mol.

For GGTTTGGGAAACTAGACC (((.(.(....).).))), the Tm in data set [1] turned out to be 30.7 °C. In addition, the folding enthalpy in data set [2] is -18.1 kcal/mol.

On to GTAAAAGAAATTTTAC ((((((....)))))), for which the Tm in data set [1] amounted to 30.8 °C. In addition, the folding enthalpy in data set [2] is -13 kcal/mol.

With GTAAAAGCGAAAGCTTAC (((..(((....)))))), in data set [1], the Tm amounted to 35.9 °C. In data set [2], the folding enthalpy is -11.6 kcal/mol.

Regarding GTAAACCGAAAGGTTAC (((.(((....)))))), the Tm in data set [1] came to 43.2 °C. The folding enthalpy in data set [2] is -15.7 kcal/mol.

For GTAAACGAAAGTTACTAC ((((((....)))..))), the Tm in data set [1] came out at 34.8 °C. Besides, in data set [2], the folding enthalpy was -17.6 kcal/mol.

For the sequence GTAAACGAAAGTTTTAC ((((((....))).))), the Tm in data set [1] is 36.5 °C. For the same sequence, the folding enthalpy in data set [2] is -18.5 kcal/mol.

On to GTAAACTCGAAAGAGTAC (((..(((....)))))), for which the Tm in data set [1] was 31 °C. Further, in data set [2], the folding enthalpy is -11.9 kcal/mol.

Take GTAAAGCCGAAAGGCTAC (((..(((....)))))): the Tm in data set [1] was determined as 35.5 °C. Further, the folding enthalpy in data set [2] was -8.48 kcal/mol.

In the case of GTAAAGCGAAAGCTATAC (((.(((....))).))), in data set [1], the Tm was determined as 41.3 °C. Further, in data set [2], the folding enthalpy is -15.6 kcal/mol.

For the sequence GTAAATACGAAAGTATAC (((..(((....)))))), the Tm in data set [1] worked out at 25 °C. In data set [2], the folding enthalpy is -9.48 kcal/mol.

Consider GTAAATCCGAAAGGATAC (((..(((....)))))), for which, in data set [1], the Tm amounted to 33.8 °C. The folding enthalpy in data set [2] was -11 kcal/mol.

In the case of GTAACACGAAAGTGATAC (((.(((....))).))), the Tm in data set [1] worked out at 46.8 °C. The folding enthalpy in data set [2] was -25.5 kcal/mol.

For the sequence GTAACCCCGAAAGGGTAC (((..(((....)))))), in data set [1], the Tm stood at 35 °C. In data set [2], the folding enthalpy is -13.6 kcal/mol.

GTAACCCGAAAGGGCTAC (((.(((....))).))): in data set [1], the Tm was found to be 45.6 °C. Further, the folding enthalpy in data set [2] was -20 kcal/mol.

Turning to GTAACCCGAAAGGGTAC (((.(((....)))))), in data set [1], the Tm is 50.1 °C. Besides, in data set [2], the folding enthalpy was -12.5 kcal/mol.

For GTAACCGAAAGGTCTTAC ((((((....)))..))), the Tm in data set [1] came out at 30.6 °C. Moreover, the folding enthalpy in data set [2] was -11.6 kcal/mol.

As to GTAACCGAAAGGTTAC ((((((....)))))), the Tm in data set [1] is 67.1 °C. Moreover, in data set [2], the folding enthalpy was -29 kcal/mol.

As to GTAACCGCGAAAGCGTAC (((..(((....)))))), the Tm in data set [1] was determined as 28.4 °C. Also, the folding enthalpy in data set [2] was -8.01 kcal/mol.

Take GTAACCGGAAACAGTTAC (((((.(....).))))): the Tm in data set [1] amounted to 32.9 °C. Besides, the folding enthalpy in data set [2] is -21.2 kcal/mol.

GTAACCGGAAACGGCTAC (((.(((....))).))): the Tm in data set [1] stood at 42.9 °C. Moreover, the folding enthalpy in data set [2] was -25.9 kcal/mol.

For GTAACCGGAAACGGTCAC ((.((((....)))).)), in data set [1], the Tm was 39.7 °C. The folding enthalpy in data set [2] was -17.2 kcal/mol.

As to GTAACCGGAAACGGTTAC (((((((....))))))), in data set [1], the Tm is 65.8 °C. For the same sequence, the folding enthalpy in data set [2] was -38.8 kcal/mol.

As for GTAACGCGAAAGCGGTAC (((.(((....))).))), the Tm in data set [1] turned out to be 65.3 °C. In addition, the folding enthalpy in data set [2] is -27.1 kcal/mol.

Consider GTAACGGGAAACCGTCAC ((.((((....)))).)), for which the Tm in data set [1] amounted to 35.7 °C. The folding enthalpy in data set [2] is -16.4 kcal/mol.

In the case of GTAACGGGAAACCGTTAC (((((((....))))))), in data set [1], the Tm is 60.5 °C. Further, the folding enthalpy in data set [2] was -49.6 kcal/mol.

For the sequence GTAACTCGAAAGAGTAC (((.(((....)))))), the Tm in data set [1] was 42.4 °C. Further, in data set [2], the folding enthalpy was -15 kcal/mol.

Consider GTAACTGAAAAGTTAC ((((((....)))))), for which, in data set [1], the Tm is 50.9 °C. Moreover, the folding enthalpy in data set [2] is -31.4 kcal/mol.

Take GTAAGACGAAAGTCGTAC (((.(((....))).))): in data set [1], the Tm stood at 50.4 °C. The folding enthalpy in data set [2] was -17.8 kcal/mol.

In the case of GTAAGACGAAAGTCTAC (((.(((....)))))), the Tm in data set [1] came out at 41.7 °C. Also, the folding enthalpy in data set [2] is -14.6 kcal/mol.

As for GTAAGAGGAAACTCTTGC (.(((((....))))).), the Tm in data set [1] was determined as 38.7 °C. The folding enthalpy in data set [2] was -25 kcal/mol.

In the case of GTAAGCGAAAGCTTGTAC ((((((....)))..))), the Tm in data set [1] stood at 32.3 °C. Besides, the folding enthalpy in data set [2] is -11.7 kcal/mol.

Values taken from the array DNA melting data of Ke et al. (doi:10.1101/2024.01.08.574731).
